Most compounds without a hit are left out; they make up all but 2.6% or so of the library.
PRMT1 FP inh = PRMT1 methyltransferase inhibitors, primary screen, biochemical, fluorescence polarization; Protein arginine N-methyltransferase 1 (Homo sapiens), Q99873; recombinant PRMT1, activity-based probe fluorescence polarization; inhibition, % at 2.79 µM; 370,000 tested, 1.3% active; AID 652257, 2013;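 active = inhibition above about 21% made by adding two undisclosed values, limit read from the data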
Target sequence (Q99873 whole entry, looked up): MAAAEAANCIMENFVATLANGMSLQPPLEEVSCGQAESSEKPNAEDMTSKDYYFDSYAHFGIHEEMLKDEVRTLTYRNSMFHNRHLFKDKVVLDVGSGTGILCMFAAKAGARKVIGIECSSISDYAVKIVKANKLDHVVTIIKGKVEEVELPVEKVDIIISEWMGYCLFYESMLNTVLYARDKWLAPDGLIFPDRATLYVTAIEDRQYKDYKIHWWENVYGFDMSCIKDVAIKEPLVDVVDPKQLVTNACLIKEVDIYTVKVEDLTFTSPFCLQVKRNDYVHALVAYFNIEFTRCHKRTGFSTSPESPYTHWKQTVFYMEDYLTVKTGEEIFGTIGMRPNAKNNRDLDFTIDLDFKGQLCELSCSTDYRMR
HTRA1 inh = HTRA1 serine protease inhibitors, primary screen, biochemical, fluorescence polarization, HTS | Q92743 | recombinant HTRA1, FP-rhodamine activity-based probe | inhibition, % at 5.96 µM | AID 504803, 2011 | 340,000 tested, 0.5% active; in the data active = inhibition above about 36%
TCR-CD3 inh = inhibitors of human TCR-CD3 interaction, primary screen, biochemical, fluorescence, TAMRA-labeled TCR probe; inhibition, % at 9.4 µM; AID 651800, 2012; 360,000 tested, 0.37% active; in the data active = inhibition above about 19%;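 also: recombinant mutant TCR 2C K166C tagged with TAMRA read by polarization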
SIAE inh = human SIAE inhibitors, primary screen, biochemical, fluorescence polarization, FP-Rh probe, 1536-well HTS. AID 1053197, 2014. 370,000 tested, 0.69% active. inhibition, % at 9.66 µM. SIAE FP-Rh probe binding;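 active = inhibition above a cutoff: mean of compounds within the control limits plus 3 SD of those, cut at about 17% in these data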
mABHD4 FP = ABHD4 inhibitors, primary screen, biochemical, fluorescence polarization, mouse; purified mABHD4, FP-Rh probe fluorescence polarization; inhibition, % at 8.92 µM; AID 720543, 2013; 370,000 tested, 0.54% active; (Lyso)-N-acylphosphatidylethanolamine lipase (Mus musculus), Q8VD66;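 active = inhibition exceeding the mean over every tested compound plus 3 SD, cut at about 30% in these data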
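Material: mouse ABHD4 enzyme, wild type; Benchmarks: S159A mutant high control, sample median low control; Buffer or medium: HEPES pH 7.0, NaCl, Pluronic buffer; Signal: fluorescence polarization; Read-out: percent inhibition of probe binding, normalized to plate controls; Timing: pre-incubation 45 min, probe exposure 60 min, at 25 °C; Dosing: 8.92 µM, single dose.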
Numbers stand for hits; - = inactive; . = no result shown.

SMILES	PRMT1 FP inh	HTRA1 inh	TCR-CD3 inh	SIAE inh	mABHD4 FP
CCOC(=O)Cc1cc(=O)n(-c2nc3ccccc3s2)[nH]1	-	49	-	-	-
Oc1ccc2ccccc2c1CNc1ccc2ccccc2c1	25	-	-	-	40
CCOC(=O)C1=CCN(S(=O)(=O)c2ccc(Br)cc2)C1c1ccc(F)cc1 (stereo unspecified)	-	.	-	-	-
CC(=O)Oc1ccc2c(c1)Oc1cc(OC(C)=O)ccc1C21OC(=O)c2ccccc21	.	124	.	.	.
CCN(CC(=O)NCc1ccc(Cl)cc1)C(=O)c1ccc(S(=O)(=O)NCc2ccco2)cc1	-	-	-	-	-
Cn1c(=O)c2c(-c3ccc(C(C)(C)C)cc3)n(CC3CCCO3)cc2n(C)c1=O (stereo unspecified)	-	-	-	-	-
O=C(CSc1nc2cc(Cl)ccc2s1)NC(=O)NCc1ccco1	21	-	-	-	-
CC1OC2(C)OC(=N)C1(C#N)C(C#N)(C#N)C2c1ccccc1 (stereo unspecified)	25	-	-	-	-
NC(=O)CSc1cn(Cc2ccccc2)c2ccccc12	23	-	-	-	-
Nc1ccc(N)c(C(=O)O)c1	.	54	.	.	.
CC(=O)OCC1=C(C(=O)O)N2C(=O)[C@@H](NC(=O)CSc3ccncc3)[C@H]2SC1	-	-	-	-	-
CC(=O)Nc1ccc(SCc2c(C)noc2C)cc1	21	-	-	-	-
Cc1cc(C)c(NC(=O)CSc2ccc(-c3cccnc3)nn2)c(C)c1	23.2	-	-	-	-
CCCc1cc(=O)n(-c2nc3ccccc3s2)[nH]1	-	-	-	-	-
CCCCC(c1nnnn1C(C)C)N1CCN(C(=O)c2ccco2)CC1 (stereo unspecified)	-	-	-	-	-
CN(Cc1ccc(Cl)s1)C(=O)CSc1nnc(C2CC2)n1C1CC1	-	-	-	-	-
O=C(O)c1ccc2c(c1)C(=O)/C(=C/c1ccccc1)C2=O	25.4	-	-	-	30.8
O=C(Nc1ccc(Cl)cc1Cl)c1cccc(N2C(=O)C=CC2=O)c1	88	-	-	-	-
O=C(NCc1cc(Cl)cc(Cl)c1)c1ccc2nc([C@H]3C[C@H](O)[C@@H](CO)O3)[nH]c2c1	-	.	-	-	-
CCc1c(O)nc(SCC(=O)NC(C)(C)C)n(-c2ccccc2)c1=O	24	-	-	-	-
Cc1ccc(C)c(N(CC(=O)NC2CCCCC2)C(=O)CNC(=O)c2ccco2)c1	-	-	-	-	-
O=C(COC(=O)c1cccc(Br)c1)NCc1ccco1	-	-	-	-	-
CC1CC(=O)c2c(cc3c(-c4c(O)cc(O)c5c(O)c6c(cc45)OC(C)CC6=O)c(O)cc(O)c3c2O)O1 (stereo unspecified)	.	78.4	.	.	.
O=C(CSc1n[nH]c(Cc2ccccc2)n1)Nc1ccccc1Br	24.3	-	-	-	-
COCC(=O)N1CCC(Oc2ccc(C(=O)N(C)C(C)c3ccon3)cc2)CC1 (stereo unspecified)	-	-	-	-	-
SMILES	PRMT1 FP inh	HTRA1 inh	TCR-CD3 inh	SIAE inh	mABHD4 FP
Cc1cc(=O)c2c(O)c(O)ccc2o1	23	-	-	-	-
CC#CC(=O)NCC1(N(C)Cc2ccccc2)Cc2ccccc2C1	-	-	-	-	-
CCCNC(=O)c1nnsc1S(=O)(=O)c1ccc(Cl)cc1	78	-	-	-	-
C[C@H](CO)N1C[C@H](C)[C@@H](CN(C)S(=O)(=O)c2cccs2)Oc2ccc(NC(=O)Cn3cnnn3)cc2C1=O	-	-	-	-	-
O=C(Nc1nc2ccccc2s1)c1ccc(F)cc1	-	-	-	-	-
CCCCn1c(N)c(N(CCC(C)C)C(=O)c2cc(Cl)nc3ccccc23)c(=O)[nH]c1=O	-	-	-	-	-
O=C1CNC(=O)/C(=C/c2ccco2)N1	23	-	-	-	-
CCOc1cc(CNc2ccc(S(N)(=O)=O)cc2)cc(Cl)c1OC	-	-	-	-	-
Fc1ccc(C2CC(c3ccco3)=Nc3ccccc3S2)cc1 (stereo unspecified)	71.5	-	-	-	-
Cc1ccc[n+](C2C(c3ccc([N+](=O)[O-])cc3)C(C#N)=C([S-])NC2(O)C2CC2)c1 (stereo unspecified)	23.4	-	-	-	-
CCOC(=O)c1c(-c2ccc(C)o2)csc1NC(=O)CN(C)CC(=O)Nc1ccc(C)cc1	22	-	-	-	-
Cc1cc(=O)[nH]c(SCC(=O)Nc2nc3ccccc3s2)n1	21	-	-	-	-
CCCCN(CC)CCNC(=O)c1cn(CCOC)c(=O)c2c1c1ccccc1n2C	-	-	-	-	-
C[C@@H]1CN([C@@H](C)CO)C(=O)CCCn2nncc2CO[C@H]1CN(C)CC1CC1	-	.	-	-	-
COc1ccc(-c2ccc(C(=S)N3CCN(C(C)=O)CC3)o2)cc1	22	-	-	-	-
CCN(CC)CCn1c(SCC(=O)Nc2ccc3c(c2)CCC3)nc2ccccc2c1=O	21	-	-	-	-
COc1ccc(S(=O)(=O)Nc2cc(SCC(=O)O)c(O)c3ccccc23)cc1	52	-	-	-	49
Cc1ccnc(NC(=S)NC(=O)/C=C/c2ccco2)c1	23.3	-	-	-	-
CN(C)CCSc1nc(O)c(-c2ccccc2)c(=O)n1-c1ccccc1	-	-	-	-	-
COc1ccc2nc(NNC(=O)c3cc(=O)c4ccccc4o3)sc2c1	21.9	-	-	-	-
CCCCn1c(N)c(N(CCOC)C(=O)COC(=O)C(C)(C)Oc2ccc(Cl)cc2)c(=O)[nH]c1=O	-	-	-	-	-
O=C1C=C(c2ccc3c(c2)oc2ccccc23)C[C@@H](c2ccc(Cl)cc2)C1	-	-	-	-	-
Cc1ccc(CNc2ccc3c(c2)OCO3)cc1	.	48.7	.	.	.
CC(C)(C)CC(=O)Nc1ccc(-c2cn3cccnc3n2)cc1	-	-	-	-	-
COc1ccc(C(=O)OC(C)C(=O)NC2CCCCC2C)cc1S(=O)(=O)N1CCOCC1 (stereo unspecified)	-	-	-	-	-
SMILES	PRMT1 FP inh	HTRA1 inh	TCR-CD3 inh	SIAE inh	mABHD4 FP
COc1ccc(NC(=O)Nc2ccc3c(c2)C(=O)N([C@H](C)CO)C[C@H](C)[C@@H](CN(C)Cc2ccc(Cl)c(Cl)c2)OCCCC[C@@H](C)O3)cc1	-	-	-	21	-
CCOc1ccc(CN2C(=O)c3ccccc3C2=O)cc1C(=O)O	-	-	-	-	-
Cc1cc(SCC(=O)c2ccccc2)nc(=O)[nH]1	24.7	-	-	-	-
O=S(=O)(NCC1CCCO1)c1ccccc1 (stereo unspecified)	-	-	-	-	-
Cc1ccccc1N(Cc1cc(=O)[nH]c2ccccc12)C(=O)CCl	-	-	-	-	-
Cc1ccc(NC(=O)CN2C(=O)N/C(=C/c3cccn3-c3ccc(C(=O)O)cc3)C2=O)cc1	30	-	-	-	-
COC(=O)c1cc(Br)ccc1NC(=O)CSCc1c(C)noc1C	-	-	-	-	-
